Data on 32 molecules can be found in ChEMBL document CHEMBL1177674, “2-acylamino-4,6-diphenylpyridine derivatives as novel GPR54 antagonists with good brain exposure and in vivo efficacy for plasma LH level in male rats” (Bioorg Med Chem, 2010).

Molecules are shown by their SMILES.

Data set [1] deals with T1, KiSS-1 receptor (Homo sapiens, UniProt Q969F8). The data set is described as follows: Displacement of [125I]metastin from human GPR54 receptor expressed in CHO cells. The format is cell-based. Summed up:
(§1)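 Membranes came from CHO cells stably expressing human or rat GPR54. They were incubated with 135 pM 125I-metastin (40–54) plus compound for 60 min at 25 °C, in Tris binding buffer pH 7.4 with protease inhibitors and 1 mg/ml BSA. Samples were filtered through PEI-pretreated GF/C filters, buffer-washed, and the bound radioactivity was counted.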

The target of data set [2] is KiSS-1 receptor (Rattus norvegicus, UniProt Q924U1). Nature of the data set: Displacement of [125I]metastin from rat GPR54 receptor expressed in CHO cells. The format is cell-based. Summed up: as §1
A short description of data set [3]: Lipophilicity, log D at pH 7.4. The data set is classed as physicochemical. The conditions noted are these: buffer.
The test system of a further data set is Caco-2. The data set is described as follows: Ratio of permeability from basolateral to apical side to apical to basolateral side of human Caco-2 cells. The format is ADME, cell-based. The gist of the method: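 Caco-2 monolayers were grown to confluence on collagen-coated polycarbonate Transwell membranes. Assay buffer was HBSS with 10 mmol/L HEPES, 15 mmol/L glucose and 1% BSA, pH 7.3–7.5. Compound was dosed apically or basolaterally at 37 °C, 5% CO2. Receivers were sampled at 1 and 2 h and donors at 2 h, in duplicate. A cell-free membrane corrected for nonspecific binding. The B-to-A/A-to-B ratio was derived.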

Data set [4] has as its target T1, KiSS-1 receptor. The data set is described as follows: Antagonist activity at human GPR54 receptor assessed as inhibition of metastin-induced calcium mobilization. The format is functional. The gist of the method:
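Cells in MEM with 10% dFBS, penicillin and streptomycin, plated at 30,000 cells/well and cultured overnight. Loaded 60 min at 37 °C in Hepes-buffered saline (pH 7.4) containing 0.1% BSA, Fluo-3AM, 1.25 mM probenecid and 0.04% Pluronic F-127. Washed at 37 °C in the same buffer with BSA and probenecid. Ca²⁺ mobilization read on FLIPR.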

For another data set, the system named is Rattus norvegicus. Nature of the data set: Decrease in leutinizing hormone level in castrated Wistar rat plasma at 0.22 mg/kg, iv for 5 times with 10 mins interval measured after 60 mins postdose by radioimmunoassay. The arrangement: scale not given: the % may be the effect or the level left. The data set is classed as functional. Summed up: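 Male Wistar rats, 11 weeks old, were castrated 7 days before testing. Compound was suspended at […] in 20% DMSO-40% PEG400. It was given at 0.22 mg/kg (0.8 ml/kg) via jugular catheter five times at 10 min intervals, for 1.1 mg/kg total. Vehicle served as control; n = 8 per group. Blood was drawn before dosing and at 25–180 min, then aprotinin–EDTA plasma was prepared. Values are means SE of eight.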

Sequence of KiSS-1 receptor (Rattus norvegicus, UniProt Q924U1) (Q924U1 whole entry): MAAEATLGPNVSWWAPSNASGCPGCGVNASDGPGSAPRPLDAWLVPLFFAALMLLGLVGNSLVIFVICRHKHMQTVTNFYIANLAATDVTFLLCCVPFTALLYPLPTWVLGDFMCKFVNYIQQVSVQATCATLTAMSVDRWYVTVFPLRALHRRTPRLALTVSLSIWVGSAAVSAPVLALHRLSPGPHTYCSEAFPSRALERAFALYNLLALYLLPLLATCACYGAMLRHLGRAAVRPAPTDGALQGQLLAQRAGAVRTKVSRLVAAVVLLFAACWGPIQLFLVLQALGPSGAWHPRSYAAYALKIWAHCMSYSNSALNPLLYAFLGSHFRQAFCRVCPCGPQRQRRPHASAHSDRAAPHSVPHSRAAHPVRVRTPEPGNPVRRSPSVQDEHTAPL
T1 sequence (Q969F8 whole entry): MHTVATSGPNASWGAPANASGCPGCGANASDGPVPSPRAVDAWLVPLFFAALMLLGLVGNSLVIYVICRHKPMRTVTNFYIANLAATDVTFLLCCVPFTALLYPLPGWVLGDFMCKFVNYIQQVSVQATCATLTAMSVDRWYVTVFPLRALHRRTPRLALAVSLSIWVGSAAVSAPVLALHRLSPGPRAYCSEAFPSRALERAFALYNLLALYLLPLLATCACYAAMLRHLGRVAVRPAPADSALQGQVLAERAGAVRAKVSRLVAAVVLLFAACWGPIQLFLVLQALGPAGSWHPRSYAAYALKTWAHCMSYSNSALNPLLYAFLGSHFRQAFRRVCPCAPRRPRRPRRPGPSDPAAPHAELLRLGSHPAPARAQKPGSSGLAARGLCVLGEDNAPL

Consider `N#Cc1c(-c2cccc(NC(=O)[C@H]3CCCN3)c2)cc(-c2ccc(F)cc2O)nc1NC(=O)c1ccco1`, for which the half-inhibitory concentration (IC50) at KiSS-1 receptor [1] stood at 16 nM.
Regarding `CNCCC(=O)Nc1cccc(-c2cc(-c3ccc(F)cc3O)nc(NC(=O)c3ccco3)c2C#N)c1`, the IC50 was 4.6 nM on KiSS-1 receptor [1] and 20 nM on KiSS-1 receptor [2]. The same molecule gave a logD in data set [3] of 2.13.
On to `CCNC(CC)CC(=O)Nc1cccc(-c2cc(-c3ccc(F)cc3O)nc(NC(=O)c3ccco3)c2C#N)c1` (racemic), for which the IC50 on KiSS-1 receptor [1] was determined as 8 nM.
The same measure, in the same setting: then `N#Cc1c(-c2cccc(NC(=O)CN)c2)cc(-c2ccc(F)cc2O)nc1NC(=O)c1ccco1`, with 4.1 nM.
With `CN1CCN(Cc2cccc(-c3cc(-c4ccc(F)cc4O)nc(NC(=O)c4ccco4)c3C#N)c2)CC1`, the IC50 at KiSS-1 receptor [1] is 18 nM.
For `CNCC(=O)Nc1cccc(-c2cc(-c3ccc(F)cc3O)nc(NC(=O)c3ccco3)c2C#N)c1`, the IC50 on KiSS-1 receptor [1] amounted to 8.4 nM; at KiSS-1 receptor [2], 26 nM. The same molecule showed a logD in data set [3] of 2.66.
For the molecule `CCNC(C)CC(=O)Nc1cccc(-c2cc(-c3ccc(F)cc3O)nc(NC(=O)c3ccco3)c2C#N)c1` (racemic), on KiSS-1 receptor [1], the IC50 was determined as 10 nM.
Regarding `CCC(CC(=O)Nc1cccc(-c2cc(-c3ccc(F)cc3O)nc(NC(=O)c3ccco3)c2C#N)c1)N(CC)CC` (racemic), the IC50 on KiSS-1 receptor [1] worked out at 22 nM.
`N#Cc1c(-c2cccc(CN3CCCNCC3)c2)cc(-c2ccc(F)cc2O)nc1NC(=O)c1ccco1`: the IC50 on KiSS-1 receptor [1] was determined as 25 nM.
Same read-out and setting: to `N#Cc1c(-c2cccc(N3CCCNCC3)c2)cc(-c2ccc(F)cc2O)nc1NC(=O)c1ccco1` belongs 7.3 nM; to `N#Cc1c(-c2cccc(NC(=O)CN3CCCC3)c2)cc(-c2ccc(F)cc2O)nc1NC(=O)c1ccco1`, 15 nM.
On KiSS-1 receptor [1], `CN(C)CCN(C)c1cccc(-c2cc(-c3ccc(F)cc3O)nc(NC(=O)c3ccco3)c2C#N)c1` yielded an IC50 of 30 nM.
For the molecule `N#Cc1c(-c2cccc(NC(=O)C[C@H]3CCCN3)c2)cc(-c2ccc(F)cc2O)nc1NC(=O)c1ccco1`, the IC50 at KiSS-1 receptor [1] was determined as 10 nM; at KiSS-1 receptor [2], 38 nM. The same molecule registered a logD in data set [3] of 2.13.
`N#Cc1c(-c2cccc(NC(=O)CC3CCCCN3)c2)cc(-c2ccc(F)cc2O)nc1NC(=O)c1ccco1` (racemic): at KiSS-1 receptor [1], the IC50 is 14 nM.
As for `CCN(CC)CC(=O)Nc1cccc(-c2cc(-c3ccc(F)cc3O)nc(NC(=O)c3ccco3)c2C#N)c1`, on KiSS-1 receptor [1], the IC50 was 30 nM.
For the molecule `CN(C)CCC(=O)Nc1cccc(-c2cc(-c3ccc(F)cc3O)nc(NC(=O)c3ccco3)c2C#N)c1`, the IC50 came to 10 nM on KiSS-1 receptor [1] and 47 nM on KiSS-1 receptor [2]. For the same molecule, in the data set on Caco-2, the Ratio is reported as 4.3. Moreover, the logD in data set [3] is 2.95.
For the molecule `CCN(C)CCC(=O)Nc1cccc(-c2cc(-c3ccc(F)cc3O)nc(NC(=O)c3ccco3)c2C#N)c1`, the IC50 at KiSS-1 receptor [1] amounted to 10 nM.
For `CN(C)CCNC(=O)c1cccc(-c2cc(-c3ccc(F)cc3O)nc(NC(=O)c3ccco3)c2C#N)c1`, the IC50 at KiSS-1 receptor [1] was 20 nM.
Turning to `N#Cc1c(-c2cccc(NC(=O)CCN)c2)cc(-c2ccc(F)cc2O)nc1NC(=O)c1cccs1`, the Ratio with Caco-2 is listed as 49. The molecule further showed a logD in data set [3] of 2.14.
The molecule `CN1CCN(c2cccc(-c3cc(-c4ccc(F)cc4O)nc(NC(=O)c4ccco4)c3C#N)c2)CC1` gave an IC50 on KiSS-1 receptor [1] of 15 nM.
As to `N#Cc1c(-c2cccc(NC(=O)C[C@@H]3CCCN3)c2)cc(-c2ccc(F)cc2O)nc1NC(=O)c1ccco1`, the IC50 is 7.9 nM at KiSS-1 receptor [1] and 26 nM on KiSS-1 receptor [2]. The molecule further yielded a logD in data set [3] of 2.29.
As to `CCN(CC)C(C)CC(=O)Nc1cccc(-c2cc(-c3ccc(F)cc3O)nc(NC(=O)c3ccco3)c2C#N)c1` (racemic), the IC50 on KiSS-1 receptor [1] came to 17 nM.
Consider `N#Cc1c(-c2cccc(N3CCNCC3)c2)cc(-c2ccc(F)cc2O)nc1NC(=O)c1ccco1`, for which the values for the half-maximal inhibitory concentration (IC50) on KiSS-1 receptor [1], on KiSS-1 receptor [2] and on KiSS-1 receptor [4] were 3.6 nM, 15 nM and 930 nM, respectively. Moreover, the Ratio in the data set with Caco-2 is reported as 1.2. The molecule further had an Activity in the data set with Rattus norvegicus of 32%. For the same molecule, the logD in data set [3] is 2.72.
In turn, `N#Cc1c(-c2cccc(CN3CCNCC3)c2)cc(-c2ccc(F)cc2O)nc1NC(=O)c1ccco1` had an IC50 on KiSS-1 receptor [1] of 9.7 nM.
Consider `CN(C)CC(=O)Nc1cccc(-c2cc(-c3ccc(F)cc3O)nc(NC(=O)c3ccco3)c2C#N)c1`, for which the values for the IC50 on KiSS-1 receptor [1] and on KiSS-1 receptor [2] were 12 nM and 130 nM, respectively. Also, the Ratio with Caco-2 was 1.4. Further, the logD in data set [3] amounted to 3.31.
As to `CN(C)CC(=O)Nc1cccc(-c2cc(-c3ccccc3O)nc(NC(=O)c3cccs3)c2C#N)c1`, the IC50 at KiSS-1 receptor [1] was found to be 180 nM. Moreover, the Ratio with Caco-2 is on record as 1. In data set [3], this molecule had a logD of 3.07.
For the molecule `CCN1CCN(Cc2cccc(-c3cc(-c4ccc(F)cc4O)nc(NC(=O)c4ccco4)c3C#N)c2)CC1`, the IC50 at KiSS-1 receptor [1] was determined as 20 nM.
Still for that read-out and setting: to `CC(CC(=O)Nc1cccc(-c2cc(-c3ccc(F)cc3O)nc(NC(=O)c3ccco3)c2C#N)c1)N(C)C` (racemic) belongs 18 nM; to `CC(C)NC(C)CC(=O)Nc1cccc(-c2cc(-c3ccc(F)cc3O)nc(NC(=O)c3ccco3)c2C#N)c1` (racemic), 9.7 nM.
For `CN1CCC[C@H]1CC(=O)Nc1cccc(-c2cc(-c3ccc(F)cc3O)nc(NC(=O)c3ccco3)c2C#N)c1`, at KiSS-1 receptor [1], the IC50 stood at 18 nM.
As to `CCN1CCN(c2cccc(-c3cc(-c4ccc(F)cc4O)nc(NC(=O)c4ccco4)c3C#N)c2)CC1`, the IC50 is 11 nM at KiSS-1 receptor [1] and 47 nM on KiSS-1 receptor [2]. Also, the Ratio in the data set on Caco-2 is given as 1. Also, the logD in data set [3] came to 4.1.
Take `CCN(CC)CCC(=O)Nc1cccc(-c2cc(-c3ccc(F)cc3O)nc(NC(=O)c3ccco3)c2C#N)c1`: the IC50 at KiSS-1 receptor [1] was found to be 16 nM.
